Measurements from ChEMBL document CHEMBL1131143, “Predictive models for GABAA/benzodiazepine receptor subtypes: studies of quantitative structure-activity relationships for imidazobenzodiazepines at five recombinant GABAA/benzodiazepine receptor subtypes [alphaxbeta3gamma2 (x = 1-3, 5, and 6)] via comparative molecular field analysis” (J Med Chem, 1998).

Experiments:
Assay type in all cases: protein-complex assay
[1] = target: T1, GABA-A receptor; alpha-1/beta-3/gamma-2 (Homo sapiens, UniProt P14867+P18507+P28472); assay: Binding affinity against alpha-1-beta-3-gamma-2 GABAA/BzR receptor subtype.
T1 sequence (P14867 whole entry): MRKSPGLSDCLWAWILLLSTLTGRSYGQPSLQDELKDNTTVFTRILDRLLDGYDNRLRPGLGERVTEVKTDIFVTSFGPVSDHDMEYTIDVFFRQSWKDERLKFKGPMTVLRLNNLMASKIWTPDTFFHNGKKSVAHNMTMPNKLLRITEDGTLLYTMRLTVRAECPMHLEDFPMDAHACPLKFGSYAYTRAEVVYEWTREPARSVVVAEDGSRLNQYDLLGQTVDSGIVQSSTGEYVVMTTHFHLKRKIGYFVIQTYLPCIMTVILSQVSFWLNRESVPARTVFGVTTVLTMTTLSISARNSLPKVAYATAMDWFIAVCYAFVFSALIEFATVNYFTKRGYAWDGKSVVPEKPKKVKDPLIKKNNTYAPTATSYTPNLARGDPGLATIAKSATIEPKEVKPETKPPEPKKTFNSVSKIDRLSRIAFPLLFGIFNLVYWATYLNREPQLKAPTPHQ
T1 sequence (P18507 whole entry): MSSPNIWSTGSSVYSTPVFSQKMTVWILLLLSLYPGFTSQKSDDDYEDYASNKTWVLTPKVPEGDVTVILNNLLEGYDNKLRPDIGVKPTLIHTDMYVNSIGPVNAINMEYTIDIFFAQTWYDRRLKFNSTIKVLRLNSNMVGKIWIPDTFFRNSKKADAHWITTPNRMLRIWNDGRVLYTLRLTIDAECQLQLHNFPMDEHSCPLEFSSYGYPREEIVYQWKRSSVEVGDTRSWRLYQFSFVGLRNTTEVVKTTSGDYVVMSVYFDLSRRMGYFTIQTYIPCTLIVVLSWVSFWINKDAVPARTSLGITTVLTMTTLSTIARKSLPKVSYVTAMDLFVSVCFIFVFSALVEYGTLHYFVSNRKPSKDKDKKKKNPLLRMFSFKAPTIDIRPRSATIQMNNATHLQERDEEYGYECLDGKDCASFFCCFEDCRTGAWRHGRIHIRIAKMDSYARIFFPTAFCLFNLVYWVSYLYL
T1 sequence (P28472 whole entry): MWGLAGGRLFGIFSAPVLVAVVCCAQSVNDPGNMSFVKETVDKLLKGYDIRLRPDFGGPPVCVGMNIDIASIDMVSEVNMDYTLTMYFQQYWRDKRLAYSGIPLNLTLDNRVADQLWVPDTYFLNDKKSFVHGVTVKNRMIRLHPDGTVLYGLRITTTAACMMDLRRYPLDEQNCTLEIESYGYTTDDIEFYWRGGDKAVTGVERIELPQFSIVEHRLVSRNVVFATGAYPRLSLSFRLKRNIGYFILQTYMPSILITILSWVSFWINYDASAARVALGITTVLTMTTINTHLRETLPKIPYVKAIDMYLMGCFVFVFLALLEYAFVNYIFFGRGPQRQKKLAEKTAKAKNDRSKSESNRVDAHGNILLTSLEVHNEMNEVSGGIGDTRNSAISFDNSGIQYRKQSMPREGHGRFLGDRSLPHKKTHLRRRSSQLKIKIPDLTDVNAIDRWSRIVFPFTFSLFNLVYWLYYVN

[2] = target: T2, GABA-A receptor; alpha-3/beta-3/gamma-2 (Homo sapiens, UniProt P18507+P28472+P34903); assay: Binding affinity against alpha-3-beta-3-gamma-2 GABAA/BzR receptor subtype.
T2 sequence (P18507 whole entry): T1 sequence (P18507 whole entry)
T2 sequence (P28472 whole entry): T1 sequence (P28472 whole entry)
T2 sequence (P34903 whole entry): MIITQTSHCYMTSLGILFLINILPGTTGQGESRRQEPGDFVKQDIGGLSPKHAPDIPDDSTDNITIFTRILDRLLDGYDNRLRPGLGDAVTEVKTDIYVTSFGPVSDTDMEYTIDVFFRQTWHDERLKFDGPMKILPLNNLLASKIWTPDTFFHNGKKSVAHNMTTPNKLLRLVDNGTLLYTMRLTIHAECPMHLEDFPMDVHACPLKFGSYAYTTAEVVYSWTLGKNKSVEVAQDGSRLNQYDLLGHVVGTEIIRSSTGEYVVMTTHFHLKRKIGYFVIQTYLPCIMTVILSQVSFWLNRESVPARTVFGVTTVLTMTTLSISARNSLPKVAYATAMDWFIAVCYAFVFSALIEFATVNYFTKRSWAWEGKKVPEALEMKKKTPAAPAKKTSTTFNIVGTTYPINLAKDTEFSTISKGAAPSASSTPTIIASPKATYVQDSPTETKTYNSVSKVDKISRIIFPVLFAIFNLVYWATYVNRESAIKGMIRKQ

[3] = target: T3, GABA-A receptor; alpha-2/beta-3/gamma-2 (Homo sapiens, UniProt P18507+P28472+P47869); assay: Binding affinity tested against alpha-2-beta-3-gamma-2 GABAA/BzR receptor subtype.
T3 sequence (P18507 whole entry): T1 sequence (P18507 whole entry)
T3 sequence (P28472 whole entry): T1 sequence (P28472 whole entry)
T3 sequence (P47869 whole entry): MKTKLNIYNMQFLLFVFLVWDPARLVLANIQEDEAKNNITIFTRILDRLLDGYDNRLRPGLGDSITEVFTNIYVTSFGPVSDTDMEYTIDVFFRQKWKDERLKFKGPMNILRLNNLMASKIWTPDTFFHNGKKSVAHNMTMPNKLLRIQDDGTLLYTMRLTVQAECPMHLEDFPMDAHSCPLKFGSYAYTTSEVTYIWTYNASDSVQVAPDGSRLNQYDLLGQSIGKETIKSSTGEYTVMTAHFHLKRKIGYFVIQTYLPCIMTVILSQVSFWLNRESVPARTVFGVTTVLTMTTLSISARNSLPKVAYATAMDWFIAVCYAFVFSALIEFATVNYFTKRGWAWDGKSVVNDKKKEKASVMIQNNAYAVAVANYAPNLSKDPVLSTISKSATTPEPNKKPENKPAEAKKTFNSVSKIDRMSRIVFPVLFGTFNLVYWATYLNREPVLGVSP

[4] = target: T4, GABA-A receptor; alpha-5/beta-3/gamma-2 (Homo sapiens, UniProt P18507+P28472+P31644); assay: Binding affinity for Gamma-aminobutyric acid A receptor alpha-5-beta-3-gamma-2
T4 sequence (P18507 whole entry): T1 sequence (P18507 whole entry)
T4 sequence (P28472 whole entry): T1 sequence (P28472 whole entry)
T4 sequence (P31644 whole entry): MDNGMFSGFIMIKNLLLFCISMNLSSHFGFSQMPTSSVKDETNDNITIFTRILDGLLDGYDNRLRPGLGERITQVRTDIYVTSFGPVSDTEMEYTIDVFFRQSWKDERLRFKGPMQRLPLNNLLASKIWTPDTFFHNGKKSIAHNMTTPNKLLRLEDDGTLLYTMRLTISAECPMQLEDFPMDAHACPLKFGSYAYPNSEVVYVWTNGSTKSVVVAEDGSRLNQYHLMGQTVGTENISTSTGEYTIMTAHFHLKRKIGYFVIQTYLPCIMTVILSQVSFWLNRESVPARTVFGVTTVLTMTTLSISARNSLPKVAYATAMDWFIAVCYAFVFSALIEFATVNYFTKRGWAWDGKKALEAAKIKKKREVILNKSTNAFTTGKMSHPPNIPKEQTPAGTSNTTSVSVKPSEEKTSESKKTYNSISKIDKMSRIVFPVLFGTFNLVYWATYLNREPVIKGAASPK

[5] = target: T5, GABA-A receptor; alpha-6/beta-3/gamma-2 (Homo sapiens, UniProt P18507+P28472+Q16445); assay: Binding affinity against Gamma-aminobutyric acid A receptor alpha-6-beta-3-gamma-2
T5 sequence (Q16445 whole entry, one chain of several): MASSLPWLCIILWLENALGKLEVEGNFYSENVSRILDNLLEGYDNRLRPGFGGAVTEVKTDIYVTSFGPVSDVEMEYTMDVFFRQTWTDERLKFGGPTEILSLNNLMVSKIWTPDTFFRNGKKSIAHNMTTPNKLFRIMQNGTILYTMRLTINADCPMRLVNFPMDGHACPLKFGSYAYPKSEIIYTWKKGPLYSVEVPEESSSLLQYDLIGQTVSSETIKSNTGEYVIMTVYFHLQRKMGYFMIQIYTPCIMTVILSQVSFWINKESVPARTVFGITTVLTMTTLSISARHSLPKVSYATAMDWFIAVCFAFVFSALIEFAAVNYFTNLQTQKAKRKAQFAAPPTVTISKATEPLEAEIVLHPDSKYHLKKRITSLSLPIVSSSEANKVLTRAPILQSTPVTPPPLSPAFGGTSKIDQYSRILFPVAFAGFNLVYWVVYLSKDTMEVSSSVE
Method in brief: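 Cells scraped into PBS, spun at 3000g, resuspended in 10 mM KH₂PO₄/100 mM KCl pH 7.4. Nonspecific binding with 10⁻⁵ M diazepam; 1 h to equilibrium at 4 °C; filtration, ice-cold buffer wash, scintillation counting.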

[6] = target: T6, GABA-A receptor; alpha-1/beta-3/gamma-2 (Homo sapiens) (UniProt P14867+P18507+P28472); assay: It is the ratio of Ki value for alpha-1-beta-3-gamma-2 to that of alpha-5-beta-3-gamma-2
[7] = target: T5, GABA-A receptor; alpha-6/beta-3/gamma-2; assay: Inhibition of Gamma-aminobutyric acid A receptor alpha-6-beta-3-gamma-2 at 1 uM
Method in brief: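 Competition binding on Ltk⁻ cells expressing human α6β3γ2, radioligand [³H]Ro 15-4513. Cells scraped into PBS, spun at 3000g, resuspended in 10 mM KH₂PO₄/100 mM KCl pH 7.4. Nonspecific binding with 10⁻⁵ M diazepam; 1 h to equilibrium at 4 °C; filtration, ice-cold buffer wash, scintillation counting.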

[8] = target: T6, GABA-A receptor; alpha-1/beta-3/gamma-2 (Homo sapiens); assay: Inhibition of GABA-A benzodiazepine receptor alpha-1-beta-3-gamma-2 subunits at 1 uM
[9] = target: GABA-A receptor; alpha-2/beta-3/gamma-2 (Homo sapiens) (UniProt P18507+P28472+P47869); assay: Inhibition of GABA-A benzodiazepine receptor alpha-2-beta-3-gamma-2 subunits at 1 uM
[10] = target: GABA-A receptor; alpha-3/beta-3/gamma-2 (Homo sapiens) (UniProt P18507+P28472+P34903); assay: Inhibition of GABA-A benzodiazepine receptor alpha-3-beta-3-gamma-2 subunits at 1 uM

Structure (SMILES): CN1Cc2c(C(=O)OC(C)(C)C)ncn2-c2ccc(Br)cc2C1=O
- Ki [1]: 11.4 nM
- Ki [2]: 9.2 nM
- Ki [3]: 10.7 nM
- Ki [4]: 0.47 nM
- Ki [5]: 9.4 nM
- Ratio [6]: 24.3

Structure (SMILES): C#Cc1ccc2c(c1)C(=O)N1CC[C@H]1c1c(-c3nc(C(C)C)no3)ncn1-2
- Ki [1]: 156 nM
- Ki [2]: 122 nM
- Ki [3]: 88 nM
- Ki [4]: 8.5 nM
- Ki [5]: 267 nM
- Ratio [6]: 18

Structure (SMILES): CN1Cc2c(C(=O)OC(C)(C)C)ncn2-c2ccc(I)cc2C1=O
- Ki [1]: 9.7 nM
- Ki [2]: 10.9 nM
- Ki [3]: 11.2 nM
- Ki [4]: 0.38 nM
- Ki [5]: 4.6 nM
- Ratio [6]: 25.5

Structure (SMILES): CN1Cc2c(C(=O)OC(C)(C)C)ncn2-c2ccc([N+](=O)[O-])cc2C1=O
- Ki [1]: 12.8 nM
- Ki [2]: 30.2 nM
- Ki [3]: 49.8 nM
- Ki [4]: 3.5 nM
- Ki [5]: 22.5 nM
- Ratio [6]: 3.7

Structure (SMILES): CCCCC(=O)c1ncn2c1CN(C)C(=O)c1cc(Cl)ccc1-2
- Ki [1]: 1580 nM
- Ki [2]: 2740 nM
- Ki [3]: 2860 nM
- Ki [4]: 166 nM
- Ki [5]: 2930 nM
- Ratio [6]: 9.6

Structure (SMILES): C#Cc1ccc2c(c1)C(=O)N(C)Cc1c(C(=O)OC(C)(C)C)ncn1-2
- Ki [1]: 26.9 nM
- Ki [2]: 18.7 nM
- Ki [3]: 26.3 nM
- Ki [4]: 0.4 nM
- Ki [5]: 5.1 nM
- Ratio [6]: 67.3

Structure (SMILES): C#Cc1ccc2c(c1)C(=O)N1CC[C@H]1c1c(-c3nc(-c4ccccc4)no3)ncn1-2
- inhibition [7]: 14%
- inhibition [8]: 10%
- inhibition [9]: 29%
- Ki [4]: 374 nM
- inhibition [10]: 15%

Structure (SMILES): CC(C)N(Cc1ncn2c1CN(C)C(=O)c1cc(Cl)ccc1-2)C(C)C
- Ki [1]: 4200 nM
- Ki [2]: 6270 nM
- Ki [3]: 12600 nM
- Ki [4]: 1350 nM
- Ki [5]: 8600 nM
- Ratio [6]: 3.2

Structure (SMILES): CCOC(=O)c1ncn2c1CN(C)C(=O)c1cc(C#N)ccc1-2
- Ki [1]: 10 nM
- Ki [2]: 19 nM
- Ki [3]: 45 nM
- Ki [4]: 6 nM
- Ki [5]: > 1000 nM
- Ratio [6]: 1.67

Structure (SMILES): CN1Cc2c(C(=O)OC(C)(C)C)ncn2-c2ccc(C#C[Si](C)(C)C)cc2C1=O
- Ki [1]: 197 nM
- Ki [2]: 255 nM
- Ki [3]: 143 nM
- Ki [4]: 2.61 nM
- Ki [5]: 58.6 nM
- Ratio [6]: 75.5

Structure (SMILES): C#Cc1ccc2c(c1)C(=O)N1CCC[C@@H]1c1c(C(=O)OCC)ncn1-2
- Ki [1]: 283 nM
- Ki [2]: 102 nM
- Ki [3]: 318 nM
- Ki [4]: 7.2 nM
- Ki [5]: 61 nM
- Ratio [6]: 39

Structure (SMILES): CCOC(=O)c1ncn2c1[C@@H]1CCCN1C(=O)c1cc(C#C[Si](C)(C)C)ccc1-2
- Ki [1]: 200 nM
- Ki [2]: 79 nM
- Ki [3]: 124 nM
- Ki [4]: 4 nM
- Ki [5]: 340 nM
- Ratio [6]: 50

Structure (SMILES): CN1Cc2c(C(=O)OC(C)(C)C)ncn2-c2ccc(N=C=S)cc2C1=O
- Ki [1]: 17.1 nM
- Ki [2]: 50 nM
- Ki [3]: 33.7 nM
- Ki [4]: 2.5 nM
- Ki [5]: 30.7 nM
- Ratio [6]: 6.8

Structure (SMILES): C#Cc1ccc2c(c1)C(=O)N1CCC[C@H]1c1c(C(=O)OCC)ncn1-2
- Ki [1]: 59 nM
- Ki [2]: 27 nM
- Ki [3]: 44 nM
- Ki [4]: 1.3 nM
- Ki [5]: 126 nM
- Ratio [6]: 45

Structure (SMILES): CCOC(=O)c1ncn2c1[C@@H]1CCCN1C(=O)c1cc(Br)ccc1-2
- Ki [1]: 49 nM
- Ki [2]: 15 nM
- Ki [3]: 29 nM
- Ki [4]: 1 nM
- Ki [5]: 46 nM
- Ratio [6]: 49
